Compound activity (PubChem BioAssay)
Rows were chosen to be rich in hits. Some 4.5% of all compounds tested hit in one or more screens of this group.
STAT1 act: STAT1 signaling activation; NIH 3T3 STAT1-luciferase reporter, IFN-gamma, luminescence; 100% = IFN-gamma alone, no compound; actives 2.6% (n = 200,000); AID 932; activation (% of control), % at 5.5 µM;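 active = activation above the screen-wide mean activation plus 3 SD, cut at about 130% in these data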;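 also: raw ratio to IFN-gamma control signal so 100% means no change and 0% no light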
NF-kB expr up: NF-kB expression increase, human neuronal cells | fold change at 12.5 µM | actives 1.6% (n = 190,000) | NF-kB reporter expression; hits give high values; in the data active = fold change above about 3.3
AHR act: activates the human aryl hydrocarbon receptor; P35869; AHR-responsive luciferase reporter cells, luminescence; activation, % at 5 µM; actives 2.5% (n = 320,000); AID 2796; in the data active = activation above about 47%;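 also: 0% = vehicle wells and 100% = reference agonist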
Target sequence (P35869 whole entry, looked up): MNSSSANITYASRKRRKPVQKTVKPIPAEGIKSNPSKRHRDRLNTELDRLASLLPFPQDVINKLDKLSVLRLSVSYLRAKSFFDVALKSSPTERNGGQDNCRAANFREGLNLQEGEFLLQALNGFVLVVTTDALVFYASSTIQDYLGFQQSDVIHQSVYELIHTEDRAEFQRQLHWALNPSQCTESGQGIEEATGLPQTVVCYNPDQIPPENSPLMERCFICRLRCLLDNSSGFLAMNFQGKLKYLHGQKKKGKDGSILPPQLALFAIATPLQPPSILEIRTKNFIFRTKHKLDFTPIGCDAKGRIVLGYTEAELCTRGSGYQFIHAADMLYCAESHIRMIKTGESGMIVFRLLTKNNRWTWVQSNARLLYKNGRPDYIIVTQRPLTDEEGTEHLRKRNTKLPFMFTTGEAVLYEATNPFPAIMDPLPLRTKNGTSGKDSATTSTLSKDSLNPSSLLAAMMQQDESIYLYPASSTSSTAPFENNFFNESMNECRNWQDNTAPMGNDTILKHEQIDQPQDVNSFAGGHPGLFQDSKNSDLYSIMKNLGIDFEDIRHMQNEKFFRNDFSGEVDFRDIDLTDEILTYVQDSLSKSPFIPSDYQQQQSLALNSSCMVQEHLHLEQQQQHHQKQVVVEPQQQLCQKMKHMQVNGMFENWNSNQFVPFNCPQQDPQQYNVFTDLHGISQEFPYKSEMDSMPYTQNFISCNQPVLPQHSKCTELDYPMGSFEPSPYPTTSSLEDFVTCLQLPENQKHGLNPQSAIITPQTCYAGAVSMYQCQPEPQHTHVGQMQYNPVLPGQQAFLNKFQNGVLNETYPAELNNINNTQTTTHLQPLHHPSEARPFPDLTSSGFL
PERK inh: human PERK inhibition, primary cell-based screen; Q9NZJ5; CHO PERK-DD fusion, SEAP luminescence translation reporter; inhibition, % at 5.6 µM; actives 0.17% (n = 220,000);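 active = inhibition above the mean inhibition of all tested compounds plus 3 SD, set separately per screening campaign, cut at about 2.9% in these data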;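 also: PERK kinase domain activated by AP20187 dimerizer at 100 nM; 0% = DMSO with dimerizer and 100% = rapamycin at 8.4 µM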
APP 5'UTR act: APP 5'UTR luciferase reporter activation; SH-SY5Y APP 5'UTR luciferase reporter, luminescence; zero percent = DMSO vehicle wells; activation, % at 2 µM; actives 1% (n = 190,000);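 active = activation above a set limit, based on mean plus 3 SD of controls, cut at about 140% in these data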
Mdm2 ligase inh: Mdm2 E3 ligase (human) inhibition | actives 0.11% (n = 210,000) | Q00987 | cell-based MDM2 ubiquitination luciferase reporter, 2 h; 0 = plate control, 100 = twice control, blank-subtracted | signal enhancement, % at 5 µM;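 active = signal enhancement of 30% or more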;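 also: luminescence tracks abundance of the self-degrading MDM2-luciferase fusion protein; higher signal means inhibition of MDM2 E3 ligase activity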
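Material: stable MDM2–luciferase fusion reporter cells / Quantity: 2000 cells/well / Dosing: single 5 µM compound dose, 0.2% final DMSO / Buffer or medium: DMEM / Schedule: 4 h cell settling then 2 h compound exposure, 37 °C / Detection: luminescence with SteadyLite reagent, 15 min at room temperature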
* marks the source's active call; other numbers are inactive results; . = no result given.

SMILES	STAT1 act	NF-kB expr up	AHR act	PERK inh	APP 5'UTR act	Mdm2 ligase inh
Nc1ccc(-c2nc3cc(N)ccc3s2)cc1	99	5.3*	40	0	186*	-61
COc1ccc(N2C(=O)CCC2=O)c(OC)c1	140*	1.1	-1	1	-8	-8
Cc1cccc(C(=O)NCC(=O)OCc2nc(N)nc(Nc3ccccc3C)n2)c1	.	.	0	.	.	.
CN(/N=C/c1ccc(N(C)C)cc1)C1=NS(=O)(=O)c2ccccc21	.	.	-5	.	.	.
CCCc1ccc(OCc2ccccc2)c2c(=O)cc(C(=O)OCC)oc12	.	.	5	3.1*	.	-11
Cc1cnc(NC(=O)c2cc3c(s2)CCCC3)s1	62	4.1*	13	0	173*	-8
O=C(Nc1ccc(C(F)(F)F)cc1)N1CCN(c2ccnc3cc(Cl)ccc23)CC1	.	.	3	-3	.	-17
Cc1ncc(CSc2nc3ccccc3[nH]2)c(N)n1	85	1.2	-4	-1	16	-5
CC(=NC1CCCCC1)C1=C(O)c2ccccc2C1=O	148*	.	32	1	132	.
Cc1ccc(C(=O)NC2CCCCC2)cc1	139*	3	4	1	70	-14
O=C(NC(=S)Nc1ccccc1N1CCCC1)c1ccccc1Br	.	.	75*	.	.	.
CC1CCN(CC(=O)Nc2ccc(Cl)cc2[N+](=O)[O-])CC1	99	1.1	4	1	20	16
OCC1(Cc2ccc(F)cc2F)CCCN(CCCc2ccccc2)C1 (stereo not drawn)	.	.	0	.	.	.
Cc1nnc(NC(=O)c2csc3c2CCCC3)s1	84	1.3	55*	0	21	-9
CCn1cc(CN2CCC(n3nccc3NC(=O)c3ccccc3C)CC2)cn1	.	.	6	.	.	.
Cc1cc(C)n(C(CC(=O)O)C(=O)O)n1 (stereo not drawn)	105	1	-2	1	139*	7
COC(=O)c1ccc2nc(NC(=O)C3CCCCC3)sc2c1	124	1.6	4	1	141*	-19
Cc1ccc(C)c(NC(=O)CN(C)C(=O)C2COc3ccccc3O2)c1 (stereo not drawn)	.	.	1	.	.	.
O=C(NCC1CCCN1S(=O)(=O)c1cccs1)c1ccc(Cl)cc1 (stereo not drawn)	.	.	6	.	.	.
COc1ccc(NC(=O)c2cccc(OC(F)F)c2)cc1Cl	113	2.7	49*	0	116	-18
O=C(NC1=C(Nc2ccc(Cl)cc2)C(=O)c2ccccc2C1=O)c1ccccc1	93	1	69*	0	7	-4
CCN(c1ccccc1)S(=O)(=O)c1ccc(C(=O)N(C)CCc2ccc(OC)c(OC)c2)cc1	.	.	3	.	.	.
Cc1ccccc1-n1c(C)nnc1SCc1cc(=O)oc2ccc3ccccc3c12	89	0.7	17	0	-11	11
CC(C)(C)NC(=O)c1cccc2c1OC(C)(C)C2	101	1	-2	1	3	11
COc1ccc(N2C(=O)C3CC(C)=C(C)CC3C2=O)c(OC)c1 (stereo not drawn)	115	1.1	-2	0	3	-19
SMILES	STAT1 act	NF-kB expr up	AHR act	PERK inh	APP 5'UTR act	Mdm2 ligase inh
C=CCNC(=S)N/N=C/c1ccc(-c2cc(Cl)ccc2Cl)o1	95	1.4	18	0	-3	-13
O=C(c1cc(=O)[nH]c2ccccc12)N1CCN(c2ccc([N+](=O)[O-])cc2)CC1	.	.	2	0	.	-4
CC(C)NC(=O)CCc1nnc(Cc2cccc(C(F)(F)F)c2)o1	140*	2.5	7	1	40	-11
CCn1c(C)cc(/C=C2/NC(=O)N(CC(=O)Nc3cccc(C)c3)C2=O)c1C	98	1.1	11	0	-8	-4
Cc1ccc(C(=O)CN2C(=O)C(=O)N(Cc3ccccc3)C2=O)cc1	112	1.2	-2	0	27	-16
C=C(C)C1CC=C(C)/C(=N/NC(=O)c2ccoc2C)C1 (stereo not drawn)	138*	1.3	46	0	29	-2
Oc1ccc(-c2cnc3ccccc3n2)cc1	.	.	-2	.	.	.
CCCCCOc1ccc(C(=O)NC(CCC)C(=O)O)cc1 (stereo not drawn)	104	1.3	2	0	2	-14
N/C(=N\OC(=O)Cc1cccc2ccccc12)c1ccccn1	123	6.1*	11	0	109	4
O=C(/C=C/c1cccnc1)c1cc(F)ccc1O	.	.	1	0	.	-4
Nc1[nH]nc2c1NN(c1ccc(Cl)cc1Cl)N2	128	1.4	75*	0	47	4
CCN(CC(=O)Nc1c(F)cccc1F)C(=O)C1CCN(S(=O)(=O)c2ccc(C)cc2C)CC1	.	.	-2	.	.	.
O=C(Cc1cccs1)N/N=C/C(Br)=C/c1ccccc1	148*	1.4	4	0	74	-1
COc1ccc(NC(=O)n2ncc3cc(Cl)ccc32)cc1OC	.	.	-6	.	.	.
Clc1ccc(C2=CC(c3ccco3)n3ncnc3N2)cc1 (stereo not drawn)	95	0.79	71*	0	17	-5
O=C(COC(=O)CNC(=O)c1ccccc1)NCCNC(=O)COC(=O)CNC(=O)c1ccccc1	.	.	-2	.	.	.
O=C(Nc1ccccn1)c1csc2c1CCCC2	137*	3.9*	29	0	133	-5
CC(C)(C)CC(=O)Nc1cccc(-c2cn3cccnc3n2)c1	121	2.2	48*	0	54	-9
O=C1CCC(=O)N1CCc1c[nH]c2ccccc12	95	1.4	-5	1	-6	-23
O=S(=O)(c1ccc(Oc2ccc(Br)cc2)cc1)N1CCOCC1	94	0.74	3	1	8	10
COc1cc2c(cc1NC(=O)CSc1nc3ccc(C)cc3[nH]1)oc1ccccc12	99	1.1	57*	-1	-1	1
COc1ccccc1C(=O)N/C(=N/c1nc(C)cc(C)n1)Nc1ccccc1	.	.	38	0	.	-1
COC(=O)[C@@H]1CCCN1C(=O)CCc1nnc(CCc2c[nH]c3ccccc23)o1	100	1.7	-1	1	-19	-23
COc1ccc(C(C)(C)C)cc1NC(=O)CCCN1C(=O)NC(C)(C)C1=O	.	.	0	.	.	.
O=c1/c(=C\c2ccc(F)cc2)sc2n1CCCN=2	149*	2.4	-2	2	170*	-3
Nc1ccccc1Oc1c(F)c(F)c(Oc2ccccc2N)c(F)c1F	94	1.2	0	0	17	-3
COc1cc2c(cc1OC)C(c1ccc(C(F)(F)F)cc1)CC(=O)N2 (stereo not drawn)	.	.	54*	.	.	.
O=c1nc2sc3ccccc3n2c(=O)n1-c1ccc(Cl)cc1	113	1.3	52*	0	107	-5
CCc1ccc(C(=O)COC(=O)c2cccs2)cc1	115	1.8	-1	-1	156*	-70
